Read-outs that look alike come from different tables or passages of the source. Values belong to the compound of their own block, whether it stands above or below them.
Columns and labels:
[1] = for Individual predictions V/F / Population predictions V/F: 1600/100 mg once daily; for Population predictions V/F: typical 70 kg male
[2] = Population pharmacokinetic model fitted to each study site separately; assay type: in vivo, human; settings: split model, 1600/100 mg once daily; for Population predictions CL/F / Population predictions V/F: typical 70 kg male
Summary of the method: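 UK sampling: pre-dose to 12 h (24 h if once daily). Thailand: pre-dose to 24 h, 10–15 g fat meal. Plasma from heparinized blood was frozen at −70°C and assayed by HPLC-MS/MS or HPLC-UV. Nonlinear mixed-effects modelling used FO estimation; individual estimates were Bayesian post hoc.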

[3] = healthy volunteers, Phase I studies; cited from earlier work
[4] = 2NN study, cited from earlier work

observed trough concentrations below target (MEC 0.1 mg/L), number ([1]; both, human, in vivo): 65 | decrease in F ([1]; fasted state compared with standardized meal): ~ 40% | D1 (duration of zero-order input) ([1]; full model): 3.08 h | IIV CL/F ([1]; full model): 41.4% | IIV D1 ([1]; full model): 17.8% | IIV V/F ([1]; full model): 41.6% | IIV lag-time ([1]; full model): 46.8% | IOV CL/F ([1]; full model): 57.3% | IOV V/F ([1]; full model): 37.3% | Lag-time ([1]; full model): 0.57 h | Residual error additive ([1]; full model): 0.26 mg/L | Residual error proportional ([1]; full model): 34.3% | V/F ([1]; full model, 1000/100 mg bid evening dose): 545 L | V/F ([1]; full model, 1000/100 mg bid morning dose): 324 L | V/F ([1]; full model, 1600/100 mg qd): 324 L | V/F ([1]; full model, 1600/100 mg qd Thailand): 379 L | V/F ([1]; full model, 1600/100 mg qd Uganda): 332 L | V/F ([1]; full model, 2000/100 mg qd): 324 L | Individual predictions V/F ([1]; full model, Thailand): 195.4 L | Population predictions V/F ([1]; full model, Thailand): 371.1 L | Individual predictions V/F ([1]; full model, UK): 272.9 L | Population predictions V/F ([1]; full model, UK): 317.2 L | Individual predictions V/F ([1]; full model, Uganda): 521.2 L | Population predictions V/F ([1]; full model, Uganda): 325.1 L | increase in F ([1]; high-fat meal (66 g fat) compared with standardized meal): ~ 80% | Individual predictions CL/F ([2]; Thailand): 22.8 L/h | Individual predictions V/F ([2]; Thailand): 184.1 L | Population predictions CL/F ([2]; Thailand): 26.7 L/h | Population predictions V/F ([2]; Thailand): 245.9 L | Individual predictions CL/F ([2]; UK): 79.4 L/h | Individual predictions V/F ([2]; UK): 278.8 L | Population predictions CL/F ([2]; UK): 89.0 L/h | Population predictions V/F ([2]; UK): 313.5 L | Individual predictions CL/F ([2]; Uganda): 59.0 L/h | Individual predictions V/F ([2]; Uganda): 400.2 L | Population predictions CL/F ([2]; Uganda): 49.8 L/h | Population predictions V/F ([2]; Uganda): 421.0 L
Structure (SMILES): CC(C)(C)NC(=O)[C@@H]1C[C@@H]2CCCC[C@@H]2CN1C[C@@H](O)[C@H](Cc1ccccc1)NC(=O)[C@H](CC(N)=O)NC(=O)c1ccc2ccccc2n1 [saquinavir]
bioavailability F [3]: 0.039

Structure (SMILES): Cc1ccnc2c1NC(=O)c1cccnc1N2C1CC1 [nevirapine]
higher clearance compared with Thai and South African individuals ([4]; South American HIV patients): ~ 11% | higher clearance compared with Thai and South African individuals ([4]; Western HIV patients): ~28%
